# Rows were chosen to be rich in hits. Some 4.6% of all compounds tested hit in one or more screens of this group.
# HDAC3 inh: HDAC3 deacetylase inhibitors, primary screen, biochemical, fluorescence, cell-free homogeneous | Histone deacetylase 3 (Homo sapiens), O15379 | recombinant HDAC3, fluorogenic peptide/trypsin coupled | 0.15% of 320,000 active | inhibition, % at 8.3 µM; in the data active means inhibition above about 26%, passing the limit was not always enough; inconclusive means no clear call, values can overlap the other calls
# UCH37 inh: inhibitors of human UCH37 deubiquitinase, primary screen, biochemical, Ub-AMC cleavage, fluorescence | purified proteasome/UCH37 | AID 588478, 2011 | Ubiquitin carboxyl-terminal hydrolase isozyme L5 (Homo sapiens), Q9Y5K5 | inhibition, % (concentration not given with the values) | 0.33% of 330,000 active;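 active means mean inhibition over replicate wells above about 20%, limit read from the data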;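 further: 0% = compound-free wells with enzyme and 100% = wells lacking proteasome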
#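 Test system – human UCH37 enzyme supplied as purified proteasome complex · Incubation – 30 min preincubation with enzyme, 25 min cleavage at room temperature · Detection – AMC fluorescence from Ub-AMC cleavage, excitation 355 nm, emission 460 nm · Benchmarks – no-proteasome wells (full inhibition) and compound-free wells (no inhibition)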
# ALR inh: inhibitors of human ALR sulfhydryl oxidase, primary screen, biochemical, H2O2 detection, HRP-luminol luminescence, single point. purified ALR, DTT oxidation. inhibition, % (no concentration beside the values). 3.8% of 290,000 active. AID 485317, 2010;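 active means mean replicate inhibition above about 79%, with every replicate also reaching it, limit read from the data; inconclusive means only one of the two criteria met; inactive means mean below limit and not every replicate reaching it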
# Rtt109 HAT inh: inhibitors of C. albicans Rtt109/Vps75 HAT, primary screen, biochemical, ThioGlo CoA-SH fluorescence, plate reader. Histone acetyltransferase RTT109 (Candida albicans (strain SC5314 / ATCC MYA-2876)), …. purified Rtt109/Vps75, 4 h. inhibition, % at 34.9 µM. 0.16% of 330,000 active;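 active means inhibition of at least 50% in every replicate; inconclusive means best replicate reaches 50% inhibition but some replicates fall short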
# PfM18AAP inh-1: PfM18AAP inhibitors, malaria aminopeptidase, primary screen, biochemical, QFRET, recombinant enzyme; M18 aspartyl aminopeptidase (Plasmodium falciparum 3D7); H-Glu-NHMec fluorogenic cleavage; inhibition, % at 7.35 µM; 1.2% of 290,000 active; AID 1822, 2009;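 active means inhibition above the campaign mean inhibition over all tested compounds plus 3 SD, cut at about 28% in these data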;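 further: 0% = plate median of test compound wells and 100% = 2 mM ZnCl2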
# FAS-TE inh: FAS thioesterase domain inhibitors, primary screen, biochemical, fluorescence intensity, uHTS. recombinant FAS-TE, OMFH fluorogenic substrate, fluorescence endpoint. AID 602261, 2012. Fatty acid synthase (Homo sapiens), P49327. 0.67% of 360,000 active. inhibition, % at 15 µM;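 active means compounds whose normalised, plate-corrected inhibition of enzyme fluorescence in the single-dose primary screen is 50% or more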;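 further: 0% = DMSO with enzyme and 100% = substrate without enzyme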
# Target sequence (P49327 whole entry, looked up, the tested form may be a part): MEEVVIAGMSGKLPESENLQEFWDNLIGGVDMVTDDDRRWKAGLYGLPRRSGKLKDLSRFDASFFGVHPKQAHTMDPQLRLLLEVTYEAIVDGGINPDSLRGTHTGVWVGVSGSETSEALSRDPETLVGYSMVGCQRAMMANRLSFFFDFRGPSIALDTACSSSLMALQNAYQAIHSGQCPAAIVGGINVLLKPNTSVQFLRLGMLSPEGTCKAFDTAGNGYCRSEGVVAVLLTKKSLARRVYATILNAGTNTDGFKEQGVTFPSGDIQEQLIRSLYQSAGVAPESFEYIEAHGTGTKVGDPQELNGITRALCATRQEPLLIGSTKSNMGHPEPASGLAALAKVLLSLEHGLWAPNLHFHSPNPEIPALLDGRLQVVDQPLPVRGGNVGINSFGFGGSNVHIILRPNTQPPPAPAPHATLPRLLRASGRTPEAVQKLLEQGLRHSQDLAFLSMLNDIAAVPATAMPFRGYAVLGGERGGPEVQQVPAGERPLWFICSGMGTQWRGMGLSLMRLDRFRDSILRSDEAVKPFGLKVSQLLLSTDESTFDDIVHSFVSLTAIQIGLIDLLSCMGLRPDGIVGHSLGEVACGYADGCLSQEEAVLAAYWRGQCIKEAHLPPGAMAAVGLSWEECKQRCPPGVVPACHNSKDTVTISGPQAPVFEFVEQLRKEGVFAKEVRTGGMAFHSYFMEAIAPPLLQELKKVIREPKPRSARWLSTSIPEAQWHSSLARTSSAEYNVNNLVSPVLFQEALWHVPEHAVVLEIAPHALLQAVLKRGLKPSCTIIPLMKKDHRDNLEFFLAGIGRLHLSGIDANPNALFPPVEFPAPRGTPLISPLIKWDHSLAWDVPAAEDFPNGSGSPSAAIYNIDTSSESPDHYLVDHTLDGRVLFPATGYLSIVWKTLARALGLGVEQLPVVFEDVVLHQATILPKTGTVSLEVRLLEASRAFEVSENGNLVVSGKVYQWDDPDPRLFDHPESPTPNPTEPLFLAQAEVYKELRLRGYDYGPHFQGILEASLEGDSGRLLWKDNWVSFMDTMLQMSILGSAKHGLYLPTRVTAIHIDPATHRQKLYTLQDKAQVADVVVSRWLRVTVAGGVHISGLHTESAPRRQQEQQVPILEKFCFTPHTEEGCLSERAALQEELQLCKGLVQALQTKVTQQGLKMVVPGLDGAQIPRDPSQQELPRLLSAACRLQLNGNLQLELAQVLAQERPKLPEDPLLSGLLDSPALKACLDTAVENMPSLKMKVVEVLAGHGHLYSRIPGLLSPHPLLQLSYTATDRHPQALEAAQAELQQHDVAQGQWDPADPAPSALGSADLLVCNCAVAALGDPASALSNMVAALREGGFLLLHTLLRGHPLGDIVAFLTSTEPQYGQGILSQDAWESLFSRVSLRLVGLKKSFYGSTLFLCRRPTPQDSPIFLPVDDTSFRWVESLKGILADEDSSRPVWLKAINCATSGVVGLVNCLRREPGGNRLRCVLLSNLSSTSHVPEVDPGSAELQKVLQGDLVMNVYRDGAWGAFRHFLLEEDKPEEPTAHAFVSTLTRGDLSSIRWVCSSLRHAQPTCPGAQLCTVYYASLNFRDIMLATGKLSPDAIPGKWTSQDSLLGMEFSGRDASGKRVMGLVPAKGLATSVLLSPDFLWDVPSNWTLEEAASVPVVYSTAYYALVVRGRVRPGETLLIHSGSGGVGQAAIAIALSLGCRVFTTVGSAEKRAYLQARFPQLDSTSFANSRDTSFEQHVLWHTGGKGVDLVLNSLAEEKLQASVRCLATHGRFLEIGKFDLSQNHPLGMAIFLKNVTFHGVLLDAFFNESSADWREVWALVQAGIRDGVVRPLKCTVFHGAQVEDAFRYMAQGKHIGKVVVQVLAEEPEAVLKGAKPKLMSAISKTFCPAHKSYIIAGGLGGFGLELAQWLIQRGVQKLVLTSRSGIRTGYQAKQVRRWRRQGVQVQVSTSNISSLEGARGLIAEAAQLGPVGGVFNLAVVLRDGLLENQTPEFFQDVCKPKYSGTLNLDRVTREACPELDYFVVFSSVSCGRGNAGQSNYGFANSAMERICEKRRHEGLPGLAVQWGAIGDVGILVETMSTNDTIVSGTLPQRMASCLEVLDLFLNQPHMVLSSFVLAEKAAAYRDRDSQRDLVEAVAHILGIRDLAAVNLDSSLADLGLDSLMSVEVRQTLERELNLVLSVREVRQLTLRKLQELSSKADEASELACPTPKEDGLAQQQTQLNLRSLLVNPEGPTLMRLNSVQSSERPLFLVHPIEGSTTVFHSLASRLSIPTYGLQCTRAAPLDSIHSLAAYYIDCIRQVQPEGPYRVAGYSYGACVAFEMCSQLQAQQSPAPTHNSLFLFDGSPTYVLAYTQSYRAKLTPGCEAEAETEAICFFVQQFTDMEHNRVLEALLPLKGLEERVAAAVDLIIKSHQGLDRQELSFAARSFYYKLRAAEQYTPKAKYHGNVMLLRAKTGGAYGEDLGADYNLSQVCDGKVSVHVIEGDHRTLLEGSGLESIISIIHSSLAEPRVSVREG
# PfM18AAP inh-2: PfM18AAP inhibitors, malaria aminopeptidase, confirmation, biochemical, QFRET, recombinant enzyme, triplicate | shares compounds with PfM18AAP inh-1 | H-Glu-NHMec fluorogenic cleavage | inhibition, % at 7.35 µM | 28% of 2,400 active | AID 2170, 2009;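 active means mean inhibition over replicate wells above the hit cutoff set for the earlier primary screen, cut at about 29% in these data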;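 further: 0% = median of test compound wells and 100% = 2 mM ZnCl2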
# CTSL1 counter: cathepsin L1 inhibitors, retest, confirmation, counter-screen for PFM18AAP inhibitor project, biochemical, QFRET, triplicate; shares compounds with PfM18AAP inh-1; purified cathepsin L1, Z-Leu-Arg-MCA fluorescence; inhibition, % at 5.96 µM; 2,400 tested, under 10 active;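 active means average inhibition across replicates above the hit cutoff set in the earlier primary screen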;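 further: 0% = median of test compound wells and 100% = Z-Phe-Ala-diazomethylketone 1 µM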
# Active calls of the source: *; i = inactive; ? = inconclusive; . = no result given.
SMILES,HDAC3 inh,UCH37 inh,ALR inh,Rtt109 HAT inh,PfM18AAP inh-1,FAS-TE inh,PfM18AAP inh-2,CTSL1 counter
Fc1ccc(-n2c(=S)[nH]c3cccnc32)cc1,3,-3,-4,-2,37*,-1,4,2
O=C(CSc1ncn[nH]1)Nc1ccc([N+](=O)[O-])cc1Br,-2,5,-2,.,67*,-28,79*,-2
CCOP(=O)(OCC)C(=NOC(=O)c1ccc(Cl)cc1Cl)C(N)=O,.,6,.,.,.,.,.,.
CCC(=O)NCC(c1ccco1)N1CCN(c2ccc(OC)cc2)CC1 (centres undefined),1,-1,?,-2,0,-3,.,.
CN(C)c1ccc(/C=N/Nc2ccc(-n3ccnc3)nn2)cc1,3,.,94*,4,34*,-7,-39,8
COc1cc(C(=S)N2CCN(c3ccccc3Cl)CC2)cc(O)c1O,10,8,99*,-6,54*,-7,45*,-1
O=C(NNc1nc2ccccc2nc1C(F)(F)F)c1ccccc1,-2,2,98*,4,34*,-2,-3,1
CC1(C)CC(=O)c2c(oc3cc(O)c(O)cc23)C1,-10,0,43,18,83*,-12,73*,-7
COCCCn1c(O)c(/C=C2/N=C(C#N)C(=Nc3ccc(C)cc3)O2)sc1=S,.,12,.,.,.,.,.,.
Cc1cc(C)c(-c2cc(C(=O)Nc3c(C)n(C)n(-c4ccccc4)c3=O)[nH]n2)c(O)c1,5,1,50,-9,41*,-4,-17,4
Cc1ccc(S(=O)(=O)N2C(=O)CCC2C(=O)Nn2cnnc2)cc1 (centres undefined),5,6,-9,-15,66*,-7,32*,-3
Nc1nnc(CC(=O)NN=Cc2cc([N+](=O)[O-])cc(Br)c2O)s1,.,8,.,.,.,.,.,.
CCN(CC)c1ccc(C=C2C(=O)OC(c3ccccc3)OC2=O)cc1 (centres undefined),-2,6,26,-4,4,-5,.,.
O=C(CSc1nc2[nH]ncc2c(=O)[nH]1)N1CCCCC1,0,1,.,-7,34*,-9,-23,0
CCOC(=O)c1c(-c2ccco2)csc1N,7,3,-6,4,21,-2,.,.
CCOc1ccccc1NC(=O)/C(C#N)=C/c1c(C)nn(-c2ccccc2)c1Cl,4,2,7,-7,0,18,.,.
CCOc1ccc(NC(=S)c2ccc3ccccc3n2)cc1,-2,8,-5,1,41*,23,-30,-5
Cc1cccc(C(=O)NC(=S)NNC(=O)c2cccs2)c1,7,11,99*,-6,33*,-2,-28,2
O=C(NN=Cc1ccc(Cl)c([N+](=O)[O-])c1)C1CC1,.,3,.,.,.,.,.,.
COc1ccc(CCNC(=O)C23CN(Cc4ccccc4)CC2C(c2cccc([N+](=O)[O-])c2)=NO3)cc1 (centres undefined),0,6,1,-6,-1,38,.,.
Fc1cccc(NC(=S)NNc2ccccc2)c1,0,2,-4,-2,38*,1,-14,-6
CCOC(=O)C(C)C(C)=NNC(=O)CCC(=O)Nc1cc(C)ccc1C (centres undefined),.,0,.,.,.,.,.,.
N#Cc1c(-c2cccnc2)c2c([nH]c1=S)CCCC2,?,1,0,-2,33*,-5,51*,-7
CC(=NNC(=O)c1cccs1)c1cccnc1,.,4,.,.,.,.,.,.
O=C(CNC(=O)c1cccc(F)c1)NN=Cc1cc(Br)ccc1OCc1ccccc1,.,1,.,.,.,.,.,.
SMILES,HDAC3 inh,UCH37 inh,ALR inh,Rtt109 HAT inh,PfM18AAP inh-1,FAS-TE inh,PfM18AAP inh-2,CTSL1 counter
CC(Sc1nc(C(C)(C)C)cc(-c2ccccc2)c1C#N)C(=O)Nc1ccccc1 (centres undefined),1,2,3,5,33*,18,-18,-1
O=C(Nn1cnnc1)c1ccc(Cl)cc1,?,6,4,2,42*,-5,26,0
O=c1c(OC2OC(CO)C(O)C(O)C2O)c(-c2ccc(O)c(O)c2)oc2cc(O)cc(O)c12 (centres undefined),1,4,99*,3,62*,-9,46*,1
CCCCNc1c(-c2ccc(OC)c(Sc3ccc(OC)cc3)c2)nc2cnccn12,13,-69,-2,-27,.,28,.,.
NC(=O)N/N=C/c1coc2ccc(O)cc2c1=O,-4,.,11,3,66*,0,57*,-3
Cc1ccc(-n2c(O)c(/C=N/c3ncn[nH]3)c3ccccc3c2=O)cc1,-8,-15,.,45,37*,-88,-16,6
CCCCC(=O)NNC(=S)NC(=O)c1ccc([N+](=O)[O-])cc1,-3,7,55,11,39*,6,-25,-2
COc1ccc(NC(=O)CC(C)=NNC(=O)c2cnccn2)cc1Cl,.,1,.,.,.,.,.,.
COc1cc(C(c2c(C)[nH][nH]c2=O)c2c(C)[nH][nH]c2=O)cc(OC)c1OC,2,1,6,-16,35*,-4,6,-2
COc1ccc(OC)c(C=NNC(=O)c2cc3c(OC)cccc3[nH]2)c1,.,-110,.,.,.,.,.,.
O=S(=O)(NNc1nccc(C(F)(F)F)n1)c1cccc(Cl)c1Cl,3,4,4,-1,56*,4,14,6
CC(C)=CCc1c(O)ccc2c1OC(c1ccc(O)c(O)c1)CC2=O (centres undefined),5,1,?,-3,62*,-2,55*,0
O=C(NN=Cc1ccc(OC(=O)c2ccco2)cc1)c1ccncc1,.,-3,.,.,.,.,.,.
NC(Cc1ccc([N+](=O)[O-])cc1)=NOC(=O)c1ccccc1F,.,2,.,.,.,.,.,.
Cc1cc(NN=Cc2ccc(O)cc2)c2cccc(C)c2n1,.,-12,.,.,.,.,.,.
Nc1ccccc1-c1ccccc1N,0,1,-2,-5,2,-7,.,.
CN1C2CCC1/C(=C\c1ccc(F)cc1)C(=O)/C2=C/c1ccc(F)cc1,0,1,-1,2,-3,1,.,.
O=C(/C=C/c1cccc(Cl)c1)c1nc2ccccc2[nH]1,-2,1,.,11,32*,6,14,5
Cc1ccc(S(=O)(=O)Nc2ccc(O)c3ncccc23)cc1,?,6,88*,8,40*,7,7,-1
CCOC(=O)N1CCN(c2ccc(O)cc2)CC1,5,2,99*,-2,39*,-6,-10,4
CC(=O)C1=C(c2ccccc2)NC(=S)NC1c1ccc(O)c(O)c1 (centres undefined),6,2,99*,-3,74*,-14,68*,5
COc1ccccc1Cc1nnc(NC(=O)C2CCN(C(=O)c3ccco3)CC2)s1,1,2,-2,2,42*,-3,-25,-2
O=S(=O)(NN=Cc1cn(-c2ccccc2)nc1-c1ccccc1)c1ccccc1,.,0,.,.,.,.,.,.
